# From PMC4428392 (Anti-Cancer Agents in Medicinal Chemistry, 2014)
# Where two headings read alike, the source gives them in different places.
# Experiments:
# Type in all cases: cell-based, Human
# [1] = tested on: HCT-116 cells; test: Cell cycle assay by flow cytometry; details: data not shown
# [2] = tested on: NCI-H460; test: MTT cytotoxicity assay in normoxia and hypoxia, NCI-H460; details: Homo sapiens
# Summary of the method: (§1)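 MCF-7 and HCT-116 were grown in DMEM; NCI-H460 in RPMI 1640 plus 10 mM HEPES; all media had 10% FBS, pyruvate and 1.5 g/L bicarbonate. Cells were seeded at 20000/well and grown 24 h at 20% O2, 5% CO2, 37 °C. Serial compound concentrations were then given for 24 h in normoxia, or for 6 h hypoxia (3% O2) followed by 18 h normoxia. MTT was read at 545 nm. IC50 came from linear regression of % inhibition versus log concentration, and HCR = IC50 normoxia/IC50 hypoxia.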
# [3] = tested on: HCT-116; test: MTT cytotoxicity assay in normoxia and hypoxia, HCT-116; details: for HCR = hypoxic cytotoxicity ratio IC50 (aerobic)/IC50 (hypoxic): HCT-116; for IC50: Homo sapiens
# Summary of the method: as §1
# [4] = tested on: co-cultured HUVECs and fibroblasts; test: In vitro tube formation test; details: 2 μM, 11 days
# Summary of the method: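 HUVECs were co-cultured with fibroblasts for 11 days in basal medium, solvent-control medium (0.2% DMSO), or solvent medium with test compound at 2 or 20 μM. Medium ± compound was renewed every 3 days, and suramin served as the kit positive control. HUVECs were stained with anti-CD31, and tube area, length, joints and paths were measured by image analyzer over 5 fields. Quadruplicate wells; mean ± SEM, n=4.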
# [5] = NCI-H460, 24 h, read-out: Cytotoxicity (IC50) NCI-H460 N
# [6] = NCI-H460, read-out: Cytotoxicity (IC50) NCI-H460 H
# [7] = HCT-116, 24 h, read-out: Cytotoxicity (IC50) HCT-116 N
# [8] = HCT-116, read-out: Cytotoxicity (IC50) HCT-116 H
# [9] = HCT-116, read-out: Cytotoxicity (IC50), cell kill under hypoxia
Compound,effect on HCT-116 cell cycle (G2/M accumulation) [1],"IC50 [2, 5]","IC50 [2, 6]",HCR = hypoxic cytotoxicity ratio IC50 (aerobic)/IC50 (hypoxic) [3],"IC50 [3, 7]","IC50 [3, 8]","IC50 [3, 9]","reduction of areas, lengths, paths and joints of tube formation [4]"
"1,2,4-benzotriazine-1-oxide [Compound 1]",invalid,–,–,–,–,–,–,–
"NCCNc1n[n+]([O-])c2ccccc2[n+]1[O-] [Compound 8a, N^1-(1,4-Dioxido-1,2,4-benzotriazine-3-yl)-1,2-ethanediamine]",–,18.7 ± 2.7 µM,10.1 ± 3.7 µM,1.8,40.3 ± 14.6 µM,22.4 ± 9.7 µM,22.4 µM,–
"NCCCNc1n[n+]([O-])c2ccccc2[n+]1[O-] [Compound 8b, N^1-(1,4-Dioxido-1,2,4-benzotriazine-3-yl)-1,3-propanediamine]",–,95.6 ± 33.9 µM,79.5 ± 26.6 µM,1.7,90.4 ± 3.5 µM,54.8 ± 8 µM,54.8 µM,–
"NCCCCCNc1n[n+]([O-])c2ccccc2[n+]1[O-] [Compound 8d, N^1-(1,4-Dioxido-1,2,4-benzotriazine-3-yl)-1,5-pentanediamine]",–,101 ± 38.9 µM,83.4 ± 33.8 µM,1.7,93.7 ± 20 µM,55.3 ± 7.5 µM,55.3 µM,–
"NCCCCCCNc1n[n+]([O-])c2ccccc2[n+]1[O-] [Compound 8e, N^1-(1,4-Dioxido-1,2,4-benzotriazin-3-yl)-1,6-hexanediamine]",–,104 ± 15.1 µM,68.7 ± 15.1 µM,1.5,91.2 ± 16.2 µM,62.9 ± 11 µM,62.1 µM,–
"NCCCCCCCNc1n[n+]([O-])c2ccccc2[n+]1[O-] [Compound 8f, N^1-(1,4-Dioxido-1,2,4-benzotriazine-3-yl)-1,7-heptanediamine]",–,79.4 ± 22.6 µM,42.8 ± 8.3 µM,1.9,78.3 ± 4.9 µM,40.8 ± 4.3 µM,40.8 µM,–
"NCCCCCCCCNc1n[n+]([O-])c2ccccc2[n+]1[O-] [Compound 8g, N^1-(1,4-Dioxido-1,2,4-benzotriazine-3-yl)-1,8-octanediamine]",–,82.7 ± 20.4 µM,45.8 ± 6.1 µM,2.2,97 ± 8.7 µM,44.8 ± 6 µM,44.8 µM,31-40%
